These results are taken from ChEMBL document CHEMBL3632537, “Chalcones from Angelica keiskei: Evaluation of Their Heat Shock Protein Inducing Activities” (J Nat Prod, 2015).

Data set [1] concerns L132 (Homo sapiens). The data set can be described thus: Upregulation of HSP27 mRNA expression in human L132 cells by RT-PCR analysis.
Data set [2] concerns L132 (Homo sapiens). The data set can be described thus: Upregulation of HSP70 protein expression in human L132 cells by Western blot analysis. A general note: Immunoblotting shows a protein as a band on a membrane.
Data set [3] deals with L132 (Homo sapiens). The data set can be described thus: Upregulation of HSF1 protein expression in human L132 cells by Western blot analysis.
Data set [4] relates to L132 (Homo sapiens). In words: Upregulation of HSP70 mRNA expression in human L132 cells by RT-PCR analysis.
In data set [5] the test system is L132 (Homo sapiens). In words: Upregulation of HSP27 protein expression in human L132 cells by Western blot analysis.
The subject of another data set is NCI-H460. In words: Induction of hsp25 promoter activity in human NCI-H460 cells at 10 uM measured at 5 hrs by luciferase reporter gene assay relative to control. Type of data set: functional. In a few lines:
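NCI-H460 human lung cancer cells carrying a luciferase reporter driven by the murine hsp25 promoter. Cells were plated at 1 × 10⁵ per well, grown 24 h, then exposed to 10 μM compound and harvested 5 h later. Lysate luciferase was normalized to β-galactosidase and expressed as fold induction over untreated control. Values are mean ± SD of three independent experiments.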
A general note: In a reporter assay the amount or activity of a reporter protein is the signal.

For data set [6], the system named is L132 (Homo sapiens). In words: Upregulation of HSF1 mRNA expression in human L132 cells by RT-PCR analysis.
Data set [7] can be described thus: Cytotoxicity against human L-132 cells assessed as cell viability at 1 to 8 uM after 12 hrs by MTT assay. Type of data set: cell-based. The note with it: l132, 12 h. Put shortly: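 L132 human lung fibroblasts exposed 12 h to 1, 2, 4 or 8 μM; medium swapped for MTT 0.5 mg/mL in PBS, 3 h at 37 °C, formazan dissolved in DMSO, absorbance at 540 nm converted to cell number via calibration curve; viability as ratio to DMSO no-treatment control; mean ± SD of three independent experiments, Student's t test vs untreated.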

The test system of data set [8] is L132 (Homo sapiens). In words: Upregulation of HSP27 protein expression in human L132 cells at 2 uM measured at 6 hrs by Western blot analysis relative to control.
Data set [9] relates to L132 (Homo sapiens). In words: Upregulation of HSF1 protein expression in human L132 cells at 2 uM measured at 6 hrs by Western blot analysis relative to control.
Data set [10] relates to L132 (Homo sapiens). In words: Upregulation of HSP70 mRNA expression in human L132 cells at 2 uM measured at 3 hrs by RT-PCR analysis relative to control.
Data set [11] relates to L132 (Homo sapiens). In words: Upregulation of HSP70 protein expression in human L132 cells at 2 uM measured at 6 hrs by Western blot analysis relative to control.
In data set [12] the test system is L132 (Homo sapiens). The data set can be described thus: Upregulation of HSP27 mRNA expression in human L132 cells at 2 uM measured at 3 hrs by RT-PCR analysis relative to control.

Calls of active or inactive are those of the source. The rule behind the calls is not given here.

On to `COC(C)(C)/C=C/C/C(C)=C/Cc1c(O)ccc(C(=O)/C=C/c2ccc(O)cc2)c1O`, for which the result in the data set with L132 (Homo sapiens) [1], in the data set with L132 (Homo sapiens) [2], in the data set with L132 (Homo sapiens) [3], in the data set on L132 (Homo sapiens) [4], with L132 (Homo sapiens) [5] and in the data set with L132 (Homo sapiens) [6] was inactive. The “fold change (FC)” value in the data set on NCI-H460 is 21.9.
On to `C=C(CCC=C(C)C)C(O)Cc1c(O)ccc(C(=O)/C=C/c2ccc(O)cc2)c1O` (racemic), for which the Activity result in data set [7] was “Non-toxic”. Moreover, the “fold change (FC)” value in the data set with L132 (Homo sapiens) [8] stood at 4.6; with L132 (Homo sapiens) [9], 4.3; with L132 (Homo sapiens) [10], 5; with L132 (Homo sapiens) [11], 1.5; in the data set on L132 (Homo sapiens) [12], 1.5; with NCI-H460, 29.2.
As to `CC1=C(O)C(=O)C=C2C1=CC=C1[C@@]2(C)CC[C@@]2(C)[C@@H]3C[C@](C)(C(=O)O)CC[C@]3(C)CC[C@]12C` [CELASTROL], the Activity result in [7] is “Toxic”.
